Test results published in PubChem BioAssay.
Calls of active or inactive are those of the source.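 The calls were made as follows, unless noted: active = viability loss from added drug above about 55%, and viability with drug at most 40%, in both replicates (limit read from the data, passing the limit was not always enough); inconclusive = both conditions met in only one replicate; inactive = neither replicate meets both conditions.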

What was measured:
[1] = reducers of endogenous Her2 protein level, primary screen, SKBR3 breast tumor cells, AlphaScreen, ATP viability (AID 461;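 active = Her2 level under about 52% in both replicate screens, with viability over 70% of control, limit read from the data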;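 as to Her2 level: lower value means less Her2 protein in the cells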;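 as to viability: percent of carrier control wells set as 100% viability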); conditions: 18-24 h, measured here: SKBR3 viability, ATP luminescence, at 10 µM
[2] = biological target: Receptor tyrosine-protein kinase erbB-2 (Homo sapiens) (UniProt P04626); test: as above; conditions: 18-24 h, at 10 µM, stronger effect = lower value
Chain of Receptor tyrosine-protein kinase erbB-2 (Homo sapiens) (P04626 whole entry, looked up): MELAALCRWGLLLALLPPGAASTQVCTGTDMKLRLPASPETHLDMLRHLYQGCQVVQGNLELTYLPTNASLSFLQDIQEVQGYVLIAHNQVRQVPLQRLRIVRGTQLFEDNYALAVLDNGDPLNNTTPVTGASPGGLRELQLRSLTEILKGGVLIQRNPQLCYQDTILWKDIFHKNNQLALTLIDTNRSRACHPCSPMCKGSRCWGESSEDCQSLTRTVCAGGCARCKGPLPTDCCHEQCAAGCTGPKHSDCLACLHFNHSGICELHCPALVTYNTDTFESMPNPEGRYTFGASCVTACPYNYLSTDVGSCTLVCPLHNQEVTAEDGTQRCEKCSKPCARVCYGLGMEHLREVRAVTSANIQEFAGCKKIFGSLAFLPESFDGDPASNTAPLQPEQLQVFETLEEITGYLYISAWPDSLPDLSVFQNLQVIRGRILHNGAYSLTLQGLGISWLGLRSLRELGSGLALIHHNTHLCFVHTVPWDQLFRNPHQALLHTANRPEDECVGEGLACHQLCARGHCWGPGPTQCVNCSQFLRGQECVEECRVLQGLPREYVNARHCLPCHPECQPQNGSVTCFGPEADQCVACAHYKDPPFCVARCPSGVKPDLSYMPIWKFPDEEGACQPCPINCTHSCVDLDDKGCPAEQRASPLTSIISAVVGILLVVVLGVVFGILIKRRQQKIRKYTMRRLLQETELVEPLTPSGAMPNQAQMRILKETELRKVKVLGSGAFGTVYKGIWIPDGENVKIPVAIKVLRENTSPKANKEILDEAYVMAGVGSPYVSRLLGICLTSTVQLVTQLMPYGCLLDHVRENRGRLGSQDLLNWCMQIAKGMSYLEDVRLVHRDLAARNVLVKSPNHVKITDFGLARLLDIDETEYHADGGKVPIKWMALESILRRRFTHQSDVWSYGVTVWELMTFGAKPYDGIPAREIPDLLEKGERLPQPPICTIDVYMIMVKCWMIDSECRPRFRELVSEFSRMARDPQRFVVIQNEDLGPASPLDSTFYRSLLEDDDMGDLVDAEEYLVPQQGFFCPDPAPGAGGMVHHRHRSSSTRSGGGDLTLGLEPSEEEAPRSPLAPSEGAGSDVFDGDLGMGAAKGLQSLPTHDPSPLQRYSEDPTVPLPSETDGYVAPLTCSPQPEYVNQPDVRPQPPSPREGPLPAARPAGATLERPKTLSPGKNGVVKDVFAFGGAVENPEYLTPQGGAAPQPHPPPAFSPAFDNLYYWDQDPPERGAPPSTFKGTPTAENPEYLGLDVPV

[3] = SK-BR-3 cell growth inhibitors, pilot screen, 24 h, human (AID 572;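 active = viability at or below 10% of carrier control in both of two separate runs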;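 also: compound exposure lasted between 18 and 24 h rather than exactly 24 h; 100% = carrier-treated control wells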); conditions: SK-BR-3 viability, CellTiter-Glo luminescence, at 10 µM, stronger effect = lower value
[4] = HUVEC growth inhibition – cell-based, human, primary screen (AID 575;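 active = viability at or below 30% in both replicate assays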;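 also: 100% = median of untreated cell wells with 0.1% DMSO on each plate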); conditions: HUVEC proliferation, CellTiter-Glo luminescence, 72 h; at 10 µM; stronger effect = lower value
Method in brief: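 Assay system: Primary human umbilical vein endothelial cells | Quantity: 1250 cells per well | Medium: Supplemented EBM, 2% fetal bovine serum | Detection: CellTiter-Glo luminescence measuring cellular ATP | Read-out: % viability vs DMSO wells | Plate: Collagen-coated 384-well format | Times: 72 h exposure, 37 °C, 5% CO2, 30 min RT equilibration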

[5] = growth inhibitors of H69AR lung tumor, primary screen, human, duplicate replicates (AID 580;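 active = viability at or under a set limit in both replicates, limit being median viability minus 3 SD, cut at about 48% in these data, passing the limit was not always enough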;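 also: 100% = mean luminescence of untreated wells and 0% = no signal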); conditions: H69AR lung tumor cells viability, ATP luminescence, 72 h; at 10 µM; stronger effect = lower value
[6] = reversal of MRP1-mediated doxorubicin resistance, pilot screen, H69AR cells, doxorubicin co-treatment (AID 601); conditions: CellTiter-Glo, 72 h, at 10 µM; for differential viability (reversal): stronger effect = higher value
[7] = 384-well plate pilot, post-Golgi transport modulator project, inhibition of yeast transport mutant growth (AID 636; in the data active = inhibition above about 31%); conditions: absorbance 615 nm, about 18 h, stronger effect = higher value
[8] = growth suppression of yeast trafficking mutant, preliminary HTS, modulators of trafficking downstream of Golgi apparatus project, 1536-format plate, OD 615 nm (AID 637; in the data active = inhibition above about 30%); conditions: yeast transport mutant growth, absorbance 615 nm, 18 h; stronger effect = higher value
[9] = H69AR cells + 2 uM doxorubicin, measured here: viability with 2 uM doxorubicin, stronger effect = lower value
[10] = H69AR cells, compound alone cytotoxicity

Structure (SMILES)	viability [1] [%]	Her2 level [2]	viability [3]	viability [4]	viability [5]	differential viability (reversal) ([6]; H69AR cells + 2 uM doxorubicin)	viability [6, 9] [%]	viability [6, 10] [%]	inhibition [7]	inhibition [8]
COc1ccc(S(=O)(=O)N2CCC(C(=O)c3ccc4c(c3)OCCO4)CC2)cc1	88.5	108% (inactive)	88.5% (inactive)	61.7% (inactive)	91.5% (inactive)	7.49% (inactive)	84	91.5	-1.95% (inactive)	-8.69% (inactive)
COc1ccc(C(CNC(=O)c2ccc(OCC3CCCO3)cc2)N2CCOCC2)cc1 (stereo not given)	90	93.5% (inactive)	90% (inactive)	82.9% (inactive)	105% (inactive)	13.8% (inactive)	90.7	105	-1.33% (inactive)	-2.42% (inactive)
COC(=O)CN(c1ccc(C)c(Cl)c1)S(C)(=O)=O	108	100% (inactive)	108% (inactive)	99.5% (inactive)	101% (inactive)	10.7% (inactive)	90.5	101	-2.27% (inactive)	-0.81% (inactive)
CCOC(=O)CSc1nc2cc(C(=O)NCc3ccco3)ccc2c(=O)n1C1CCCCC1	112	83.5% (inactive)	112% (inactive)	91.7% (inactive)	89.8% (inactive)	2.55% (inactive)	87.3	89.8	-4.53% (inactive)	0.33% (inactive)
Cc1nc2sc(C#N)c(N)c2c2c1CCCC2	95.5	78.5% (inactive)	95.5% (inactive)	85.7% (inactive)	102% (inactive)	-6% (inactive)	108	102	-1.97% (inactive)	4.36% (inactive)
O=C(CCSc1nnc(-c2ccncc2)o1)Nc1ccccc1	90.5	80.5% (inactive)	90.5% (inactive)	108% (inactive)	100% (inactive)	10.3% (inactive)	89.8	100	-0.79% (inactive)	5.27% (inactive)
CCOC(=O)c1c(NC(=O)CSc2nnc(-c3cccnc3)o2)sc(C)c1C	120	104% (inactive)	120% (inactive)	103% (inactive)	99.1% (inactive)	14% (inactive)	85.1	99.1	-4.34% (inactive)	-8.73% (inactive)
COc1ccc(OC)c(Nc2cc(-c3ccccc3)nc(N)n2)c1	72	69% (inactive)	72% (inactive)	34.2% (inactive)	30.7% (active)	-36.4% (inactive)	67.1	30.7	-5.92% (inactive)	-5.09% (inactive)
CCc1ccccc1NC(=O)CSc1nc2n[nH]c(C)c2c(=N)n1-c1ccc(OC)cc1	98.5	77.5% (inactive)	98.5% (inactive)	66.4% (inactive)	80% (inactive)	-2.23% (inactive)	82.3	80	-5.92% (inactive)	6.51% (inactive)
CS(=O)(=O)Nc1ccc(C(=O)NCCc2ccccc2)cc1	96.5	94.5% (inactive)	96.5% (inactive)	102% (inactive)	98.3% (inactive)	12.9% (inactive)	85.4	98.3	-3.47% (inactive)	-3.55% (inactive)
COC(=O)c1ccc(CSc2nc(-c3ccc(OC)cc3)nc3c2c(=O)n(C)c(=O)n3C)o1	100	74% (inactive)	100% (inactive)	85.8% (inactive)	77.4% (inactive)	-11.5% (inactive)	89	77.4	-4.8% (inactive)	-3.11% (inactive)
CCOC(=O)N1CCN(C(=O)c2ccc3c(=O)n(CCc4ccccc4)c(=O)[nH]c3c2)CC1	98.5	108% (inactive)	98.5% (inactive)	77.1% (inactive)	85.6% (inactive)	30% (inactive)	55.6	85.6	-1.49% (inactive)	14.8% (inactive)
CCN(CC)CC(C)CNC(=O)CC(C(=O)N1CCc2ccccc21)n1ccnc1 (stereo not given)	88.5	106% (inactive)	88.5% (inactive)	104% (inactive)	95.9% (inactive)	-7.88% (inactive)	104	95.9	0.52% (inactive)	-9.34% (inactive)
CCCc1ccc(S(=O)(=O)NCCc2ccncc2)cc1	96	91.5% (inactive)	96% (inactive)	85.4% (inactive)	106% (inactive)	16.6% (inactive)	89.6	106	-4.19% (inactive)	-1.27% (inactive)
Cc1ccc(N2CC(C(=O)Nc3nnc(C)s3)CC2=O)cc1 (stereo not given)	110	90% (inactive)	110% (inactive)	86.2% (inactive)	106% (inactive)	16.4% (inactive)	89.9	106	-4.67% (inactive)	0.65% (inactive)
O=C(CCOc1ccccc1)NCc1ccccc1	122	102% (inactive)	122% (inactive)	89.9% (inactive)	89.6% (inactive)	-0.41% (inactive)	90	89.6	4.03% (inactive)	28.9% (inactive)
Cc1cccn2c(=O)c3cc(C#N)c(=NC(=O)c4cccnc4)n(CC4CCCO4)c3nc12 (stereo not given)	92.5	108% (inactive)	92.5% (inactive)	94.4% (inactive)	71.1% (inactive)	27% (inactive)	44.1	71.1	-1.18% (inactive)	-9.35% (inactive)
COC(=O)c1ccc(N2C(=O)CC(N3CCN(C(=O)c4ccco4)CC3)C2=O)cc1 (stereo not given)	86	89.5% (inactive)	86% (inactive)	85.9% (inactive)	89.5% (inactive)	-4.23% (inactive)	93.7	89.5	-3.73% (inactive)	-2.95% (inactive)
Cc1cc(C)n(-c2nc(C)nc3sc4c(c23)CCC(C)C4)n1 (stereo not given)	92.5	108% (inactive)	92.5% (inactive)	80.8% (inactive)	96.4% (inactive)	-0.45% (inactive)	96.8	96.4	-1.04% (inactive)	-13.8% (inactive)
c1ccc2c(c1)CNC1(CCCCC1)C2	103	94.5% (inactive)	103% (inactive)	103% (inactive)	102% (inactive)	12.9% (inactive)	88.6	102	-8.63% (inactive)	1.27% (inactive)
O=C(CSc1nnc(Cc2cc(=O)[nH]c(=O)[nH]2)n1-c1ccccc1)NCC1CCCO1 (stereo not given)	99	84.5% (inactive)	99% (inactive)	96.1% (inactive)	98.4% (inactive)	3.05% (inactive)	95.4	98.4	-6.8% (inactive)	-1.11% (inactive)
COc1ccc2cc(C#N)c(NC(C)C)nc2c1	90.5	63% (inactive)	90.5% (inactive)	90.8% (inactive)	75.4% (inactive)	-6.05% (inactive)	81.4	75.4	-2.76% (inactive)	2.91% (inactive)
Cc1cc(C)n2nc(S(=O)(=O)N(C)Cc3ccccc3)nc2n1	80	91% (inactive)	80% (inactive)	122% (inactive)	93.4% (inactive)	4.15% (inactive)	89.2	93.4	-7.16% (inactive)	-5.67% (inactive)
Cn1c(=O)c2c(nc(Br)n2CCSc2ncccn2)n(C)c1=O	98	114% (inactive)	98% (inactive)	106% (inactive)	103% (inactive)	21.7% (inactive)	81.1	103	-1.87% (inactive)	-10.2% (inactive)
CCCC1(C(=O)OCC)NC(c2ccc(N(C)C)cc2)C2C(=O)N(c3ccccc3)C(=O)C21 (stereo not given)	109	99% (inactive)	109% (inactive)	99.2% (inactive)	97.2% (inactive)	3.73% (inactive)	93.5	97.2	-7.11% (inactive)	-6.03% (inactive)
Nc1ccc(C(=O)OCCCc2nc3ccccc3[nH]2)cc1	92	107% (inactive)	92% (inactive)	97.9% (inactive)	99.1% (inactive)	1.74% (inactive)	97.4	99.1	5.41% (inactive)	-19.1% (inactive)
CC(=O)Nc1ccc(OC(=O)c2cccnc2)cc1	111	116% (inactive)	111% (inactive)	116% (inactive)	99.9% (inactive)	15.1% (inactive)	84.9	99.9	-7.57% (inactive)	-3.17% (inactive)
CCOC(=O)N1CCN(c2c(NCCCOC(C)C)c(=O)c2=O)CC1	97.5	90% (inactive)	97.5% (inactive)	86.8% (inactive)	97.5% (inactive)	7.67% (inactive)	89.8	97.5	-3.47% (inactive)	-0.98% (inactive)
